Ecoli WT expand = growth inhibitors of wild-type E. coli, primary screen, strain BW25113, expanded library, OD600; OD600 absorbance; growth inhibition, % at 100 µM; 98,000 compounds, 0.15% hits; AID 710, 2007;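 active = growth inhibition above about 50% at one test dose, limit read from the data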;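 also: growth measured after 20 h incubation at 37 °C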
PostGolgi yeast = phenotypic screen on post-Golgi transport, primary screen; post-Golgi transport phenotypic cell assay; inhibition, % at 10 µM; 98,000 compounds, 0.9% hits; AID 739, 2007;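 also: yeast cells grown in 1536-well plates; yeast grown about 18 h at 30C before absorbance read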
Ecoli tolC = growth inhibitors of E. coli tolC mutant, primary screen, strain BW25113 ΔtolC::kan, 384-well; AID 573, 2007; OD615; 65,000 compounds, 2.2% hits; growth inhibition, % at 10 µM (by protocol);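 active = growth inhibition at or above a cutoff equal to the mean over every tested compound plus 3 SD, cut at about 60% in these data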;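 also: growth measured after 20 h incubation at 37 °C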
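Test system: tolC-deleted E. coli BW25113 | Medium: LB with kanamycin 50 µg/mL | Compound dosing: Single concentration, 10 µM final per compound | Schedule: 37 °C, 20 h exposure | Measured by: OD at 615 nm | Evaluation: Percent growth inhibition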
HER2 expr 66K = inhibitors of Her2 protein expression, primary screen, SKBR-3 cells, AlphaScreen, 66K library; Receptor tyrosine-protein kinase erbB-2 (Homo sapiens), P04626; SKBR-3 HER2 protein level, 18-24 h; active compounds read low; HER2 level % of control, % at 10 µM; 65,000 compounds, 0.69% hits; AID 645, 2007;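 active = HER2 level under 5% of the carrier-only control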;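 also: lower value means stronger loss of Her2 protein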
Target sequence (P04626 whole entry, looked up): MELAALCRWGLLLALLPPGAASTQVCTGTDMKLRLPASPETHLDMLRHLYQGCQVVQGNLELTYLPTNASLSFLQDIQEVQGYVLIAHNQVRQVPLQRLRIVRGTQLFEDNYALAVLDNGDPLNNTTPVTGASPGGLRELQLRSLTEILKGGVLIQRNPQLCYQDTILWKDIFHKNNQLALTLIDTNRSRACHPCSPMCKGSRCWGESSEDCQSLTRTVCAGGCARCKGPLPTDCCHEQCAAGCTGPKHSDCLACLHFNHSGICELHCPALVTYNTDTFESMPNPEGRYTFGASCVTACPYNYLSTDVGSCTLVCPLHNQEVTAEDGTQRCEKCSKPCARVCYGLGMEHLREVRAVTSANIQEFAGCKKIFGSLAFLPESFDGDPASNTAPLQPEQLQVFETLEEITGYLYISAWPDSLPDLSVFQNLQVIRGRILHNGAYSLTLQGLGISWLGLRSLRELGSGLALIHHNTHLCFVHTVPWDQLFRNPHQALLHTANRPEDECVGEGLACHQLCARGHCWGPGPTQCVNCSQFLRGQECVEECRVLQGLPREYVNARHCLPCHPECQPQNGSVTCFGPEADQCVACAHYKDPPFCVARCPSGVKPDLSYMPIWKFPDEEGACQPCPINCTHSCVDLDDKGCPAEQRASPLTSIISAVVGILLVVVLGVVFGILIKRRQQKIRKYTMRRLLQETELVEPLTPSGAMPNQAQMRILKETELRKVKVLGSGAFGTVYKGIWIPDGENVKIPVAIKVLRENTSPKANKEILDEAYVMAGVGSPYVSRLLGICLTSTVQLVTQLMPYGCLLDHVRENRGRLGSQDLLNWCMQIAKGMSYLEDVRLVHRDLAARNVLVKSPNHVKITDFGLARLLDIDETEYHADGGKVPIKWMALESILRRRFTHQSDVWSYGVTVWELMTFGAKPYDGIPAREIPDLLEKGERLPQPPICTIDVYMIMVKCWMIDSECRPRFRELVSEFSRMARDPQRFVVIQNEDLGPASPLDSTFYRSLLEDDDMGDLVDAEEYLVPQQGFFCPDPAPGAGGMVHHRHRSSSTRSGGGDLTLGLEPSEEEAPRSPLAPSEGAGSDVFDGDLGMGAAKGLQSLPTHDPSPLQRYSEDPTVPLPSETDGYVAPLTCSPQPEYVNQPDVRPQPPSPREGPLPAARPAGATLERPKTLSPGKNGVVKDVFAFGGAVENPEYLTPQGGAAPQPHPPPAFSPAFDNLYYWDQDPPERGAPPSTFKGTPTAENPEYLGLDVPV
PostGolgi ctrl = growth inhibition of yeast control strain, primary screen, counter-screen for post-Golgi transport modulator project; efflux-deficient yeast background strain, growth absorbance A615, 16 h; inhibition, % at 10 µM; 98,000 compounds, 5% hits; AID 738, 2007
Hits are given with their value; 0 = inactive; - = no result shown. Only some compounds are listed: those with a hit (about 6.6% of all), similar ones and a draw of the others. Rule as the data show it, unless noted: active = inhibition above about 30%; inactive = the rest.

SMILES	Ecoli WT expand	PostGolgi yeast	Ecoli tolC	HER2 expr 66K	PostGolgi ctrl
CCc1ccc(-n2c(=O)c3c(C)c(C(=O)N(C)C)sc3n(CC(=O)NCc3ccco3)c2=O)cc1	0	0	-	-	0
CC1CC(C)(C)N2C(=O)C3(Nc4ccccc4S3)c3cccc1c32 (configuration not stated)	0	0	-	-	45
COc1cccc(-c2nnc(NC(=O)c3ccc(S(=O)(=O)N4CCOCC4)cc3)o2)c1	0	0	93.8	0	0
CCC(Oc1ccccc1)C(=O)Nc1nnc(C(F)(F)F)s1 (configuration not stated)	0	0	87.5	0	48.2
CC1CN(C(=O)Nc2ccc3snnc3c2)c2ccccc21 (configuration not stated)	0	0	0	0	30
COc1ccc(C(=O)c2oc3ccccc3c2NC(C)=O)cc1	0	0	-	-	0
Nn1c(COc2ccccc2)nc2ccccc2c1=O	0	0	0	0	0
CCOC(=O)c1c(NS(=O)(=O)c2cccc(OC)c2)sc2c1CCC2	0	0	78.6	0	0
COc1ccccc1OCc1nnc(SCC(=O)c2cc(Cl)ccc2OC)o1	0	0	0	0	32
O=C1C(Nc2ccccc2)=C(N2CCCCC2)C(=O)c2ccccc21	0	0	-	-	0
C=CCn1c(SCC(=O)Nc2ccc3c(c2)CCC3)nnc1-c1cccs1	0	0	77	0	0
Cc1cccc(-c2cc3nc4c(c(N5CCC6(CC5)OCCO6)n3n2)CCCC4)c1	-	-	0	0	-
OC1CCCN(c2c3c(nc4cc(-c5cccc(Cl)c5)nn24)CCC3)C1 (configuration not stated)	0	0	0	0	96
COc1ccc(CN2CCCCC2c2cccnc2)c(OC)c1C (configuration not stated)	-	-	0	0	-
CCn1c(SCC(=O)c2cc(OC)ccc2OC)nnc1C1CC1	-	-	0	0	-
Cc1ccc(SCCNC(=O)c2cccc([N+](=O)[O-])c2C)cc1	0	0	-	-	0
COc1ccc(-c2nnc(NC(=O)C(C)C)o2)cc1	0	0	0	0	0
CN(c1ccccc1C(N)=O)S(=O)(=O)c1ccccc1	0	0	0	0	0
COc1ccccc1OCCn1cc(C(=O)c2ccco2)c2ccccc21	0	35.2	0	0	0
OCCN1CCN(Cc2cccc(Oc3ccc(Cl)cc3)c2)CC1	0	0	0	0	43.7
COc1ccc(CN2CCN(c3ccccn3)CC2)c(OC)c1	0	0	0	0	0
Cc1ccc(C)c(NS(=O)(=O)c2cc(C(=O)N3CCc4ccccc4C3)ccc2Cl)c1	0	103.9	-	-	70.6
COc1cc(NC(=O)CN2CCN(c3ccccc3F)CC2)cc(OC)c1	0	0	0	0	0
O=C(NCCN1CCCC1)c1cc(-c2ccncc2)nc2ccc(S(=O)(=O)N3CCOCC3)cc12	0	0	0	0	0
COc1ccc(C)cc1N(CC(=O)Nc1cccc(N(C)S(C)(=O)=O)c1)S(C)(=O)=O	0	0	0	0	37
SMILES	Ecoli WT expand	PostGolgi yeast	Ecoli tolC	HER2 expr 66K	PostGolgi ctrl
Cn1c(=O)c2c(nc(OCC3COC(C)(C)O3)n2Cc2ccccc2F)n(C)c1=O (configuration not stated)	0	0	0	0	0
COc1cccc(NC(=O)CN2CCN(c3ccccc3F)CC2)c1	0	0	0	0	32
CN(C1=C(N2CCCCC2)C(=O)c2ccccc2C1=O)c1ccccc1	0	0	-	-	33.1
O=c1c2ccccc2sc2nc(C3CCCCC3)n(Cc3ccco3)c(=O)c12	0	47	0	0	50
Cc1cc(C)n2nc(SCc3nnc(SCc4ccccc4Cl)s3)nc2n1	0	0	-	-	36
O=C(CN1CCOCC1)Nc1ccc(Oc2ccccc2)cc1	0	0	0	0	0
COc1ccc(-c2nc3n(n2)C(=O)CC(c2ccco2)S3)cc1 (configuration not stated)	0	0	0	0	41
CCC(C)C(=O)Nc1nc(C)c(-c2csc(Nc3ccc(Cl)cc3)n2)s1 (configuration not stated)	0	0	-	-	0
O=C(COc1ccc(S(=O)(=O)NC2CCCCC2)cc1)N1CCN(c2cccc(Cl)c2)CC1	0	0	-	-	41
COc1ccc(CNC(=O)c2ccc(=O)oc2)cc1OC	0	0	0	0	0
N#Cc1nc(Cc2cccc3ccccc23)oc1NCc1ccc(F)cc1	0	0	71	0	31
Cc1c(-c2nc(N)nc(Nc3ccccc3F)n2)oc2ccccc12	0	0	0	0	35
CN(c1ccccc1C(=O)Nc1ccc(S(=O)(=O)N2CCCCC2)cc1)S(C)(=O)=O	0	0	100	0	0
COc1ccc(C2=CSC(/N=C/c3ccc(F)cc3)=NN2)cc1	0	0	-	-	0
COc1cc(CNCCc2c[nH]c3ccccc23)ccc1OCc1ccc(F)cc1	0	0	-	-	40.6
N#Cc1nc(COc2ccccc2)oc1N1CCN(Cc2ccccc2)CC1	0	0	67	0	0
COc1ccc(C2(O)CCN(CC(=O)Nc3nccs3)CC2)c(OC)c1	0	0	0	0	0
CCc1nnc(N2C(=O)c3cccc4cccc(c34)C2=O)s1	0	0	-	-	0
COc1ccc(N2C(=O)CCC(C(=O)Nc3cccc(C)n3)C2c2ccc(OC)c(OC)c2)cc1 (configuration not stated)	0	0	0	0	0
O=C(NCc1ccco1)C1CCN(S(=O)(=O)c2cccc3cccnc23)CC1	0	0	0	-17	0
Cc1nc2ccccn2c1/C(O)=C1\C(=O)C(=O)N(CCCN(C)C)C1c1ccc(F)cc1 (configuration not stated)	-	-	0	0	-
COc1ccc(Cl)cc1C(=O)NC(=S)Nc1cc(-c2nc3ccccc3[nH]2)ccc1C	0	0	-	-	35
O=S(=O)(c1cccc(-c2nc3ccccc3s2)c1)N1CCCC1	0	0	0	0	33.8
CCOC(=O)c1cccc2c1-c1ccccc1/C2=N/O	0	0	100.0	0	0
Cc1cc(C)c(S(C)(=O)=O)c(Oc2ccc(C(C)(C)C)cc2)n1	0	0	-	-	0
SMILES	Ecoli WT expand	PostGolgi yeast	Ecoli tolC	HER2 expr 66K	PostGolgi ctrl
CCOc1ccc(S(=O)(=O)Nc2ccc(Cl)cn2)c(C)c1C	0	0	0	0	0
COc1ccc(COC(=O)NC2CCN(S(=O)(=O)c3ccc(OC)cc3)CC2)cc1	0	0	-	-	0
Cc1ccccc1NS(=O)(=O)c1cc(C(=O)N2CCCC2)ccc1C	0	0	0	0	0
Cc1ccccc1Cn1c(=N)n(CC(=O)c2ccco2)c2ccccc21	0	0	0	0	0
COc1ccc(S(=O)(=O)C(C#N)c2nc3ccccc3nc2N2CCC(C)CC2)cc1 (configuration not stated)	-	-	0	0	-
CC(C)CCN1C(=O)c2ccccc2C1C(=O)NCc1cccnc1 (configuration not stated)	0	0	-	-	0
O=C(CN1CCN(c2ccc(F)cc2)CC1)Nc1cc(C(F)(F)F)ccc1Cl	0	0	0	0	48
CC(C)c1ccccc1OCCCCCNCCO	0	0	0	0	0
O=C(NCc1ccccn1)Nc1ccc(Cl)c(Cl)c1	0	0	0	0	46.5
